# Screening results from PubChem BioAssay.
# Hits are enriched below; roughly 1.4% of the tested compounds scored in any of these assays.
# Casp6 inh: human caspase-6 inhibitors, primary screen, biochemical, VEID-R110 fluorescence, single point, set 2; purified caspase-6, Z-VEID-R110 cleavage fluorescence; inhibition, % at 12.5 µM; hit rate 0.53% among 350,000; AID 686996, 2013;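 active = mean inhibition across replicates at least about 35%, with every replicate also reaching that limit, limit read from the data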;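 also: 0% = median of neutral control wells and 100% = no fluorescence left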
# Target sequence (P55212 24-179 limits assumed): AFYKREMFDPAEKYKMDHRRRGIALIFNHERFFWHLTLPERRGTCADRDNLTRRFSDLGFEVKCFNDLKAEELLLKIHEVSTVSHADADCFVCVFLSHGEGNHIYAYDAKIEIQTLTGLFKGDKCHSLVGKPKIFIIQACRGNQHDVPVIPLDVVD
# Target sequence (P55212 194-293 limits assumed): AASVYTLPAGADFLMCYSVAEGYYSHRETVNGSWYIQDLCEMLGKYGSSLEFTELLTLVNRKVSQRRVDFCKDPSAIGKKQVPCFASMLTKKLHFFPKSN
# T cell modulator: modulators of CD8 T cell-vesicle binding, primary screen, mouse 2C CD8+ T cells, flow cytometry; response (vesicle binding), % at 7 µM; hit rate 0.068% among 330,000; 2C CD8+ T cell-vesicle binding; hits give low values;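 active = response, share of CD8 T cells binding vesicles, and their 90th percentile fluorescence all below set limits, cut at about 80% in these data, passing the limit was not always enough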;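 also: values below 100% mean blocked vesicle binding to the CD8+ T cells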
#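 Material: murine 2C transgenic CD8+ T lymphocytes / Also added: QL9-peptide-loaded Drosophila micro-vesicles bearing Ld, ICAM-1 and B7-1 / Schedule: binding step 1.5 h, 37 °C, antibody labelling 20 min, ice / Signal: flow cytometry, PE anti-B7-1 (FL2) versus Alexa647 anti-CD8 (FL8), PFA-fixed / Evaluation: percent CD8+ FL2 mean versus row control / Benchmarks: naked versus QL9-loaded vesicles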
# Vif imaging: HIV Vif self-association inhibitors, primary screen, imaging, HEK293T, single point. inhibition, % at 7.49 µM. HEK293T cells, Vif self-association by quenched fluorescence, 24 h. hit rate 0.35% among 340,000. AID 602346, 2012; in the data active = inhibition above about 50%, passing the limit was not always enough
# Myeloid diff MLP: induction of myeloid progenitor differentiation, primary screen, cell-based, flow cytometry, MLPCN library; hit rate 1% among 360,000; ER-HoxA9 myeloid progenitors, lysozyme-GFP differentiation; AID 624256, 2012; calls only at 10 µM;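 active = normalized GFP-positive differentiation at or above the plate's own cutoff, the solvent-only control mean plus 3 SD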;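 also: cells exposed to compound for four days before flow analysis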
# * hit, by the source's call; i = inactive; ? = inconclusive; . = no result given; + = active, no number.
SMILES,Casp6 inh,T cell modulator,Vif imaging,Myeloid diff MLP
COc1ccc(C)cc1N(C(=O)c1ccco1)C(C(=O)NC1CCCC1)c1ccc(N2CCOCC2)cc1 (centres undefined),2.5,446.9,8.7,+
CN(C)c1ccc2cc(S(=O)(=O)O)cc(O)c2c1,78.1*,.,-10.7,i
Cn1ccsc1=NC(=O)c1ccc([N+](=O)[O-])o1,49.1*,315.5,-4.8,+
C[C@]12CC[C@H]3C(=CCc4cc(O)ccc43)[C@@H]1CCC2=O,-1.6,555.7,0.4,+
COc1ccc(/C=C2/C(=O)N=C(N)N2C)cc1OC,.,230.9,-4.7,+
CCC(C)[C@H](NC(=O)NC1CCCc2ccccc21)C(=O)O (some centres undefined),.,495.4,0.5,+
O=C(NC1=C(NC2CCS(=O)(=O)C2)C(=O)c2ccccc2C1=O)c1ccccc1 (centres undefined),95.2*,249.3,0.1,i
Cc1cc(=O)oc2cc(OCc3ccccc3)ccc12,-1.7,i,10.6,+
Cc1ccc(C)c(S(=O)(=O)Nc2cc(SCC(=O)O)c(O)c3ccccc23)c1,.,799.3,-3.0,.
Cc1ccc(CON=C2CCN(c3ncc(C(F)(F)F)cc3Cl)CC2)cc1,.,170.8,1.8,+
O=C(OCc1ccccc1)c1cc(S(=O)(=O)N2CCCCC2)ccc1N1CCOCC1,4.0,i,-9.0,i
O=C(C[C@H]1CC[C@@H]2[C@H](COC[C@H](O)CN2Cc2ccc(Cl)cc2)O1)NCc1cccc(F)c1,0.8,.,.,.
COc1ccc(NC(=O)Nc2ccc3c(c2)C(=O)N([C@H](C)CO)C[C@H](C)[C@H](CN(C)C(=O)Nc2c(C)noc2C)OCCCC[C@H](C)O3)cc1,-1.1,.,.,.
N=C1S/C(=C\c2cccc3ccccc23)C(=O)N1c1ccc(F)cc1,.,136.8,-17.0,+
C[C@@H]1CN([C@@H](C)CO)C(=O)Cc2cc(NS(=O)(=O)c3ccc(Cl)cc3)ccc2O[C@H]1CN(C)Cc1ccc(C(=O)O)cc1,2.4,.,.,.
COc1cc(/C=C(/C#N)C(=O)NC(C)c2ccccc2)cc(OC)c1O (centres undefined),0.3,180.6,54.0*,i
CCOc1ccc(S(=O)(=O)n2cc(F)c(=O)[nH]c2=O)cc1[N+](=O)[O-],-0.7,894.9,3.5,?
O=C(NCC[C@H]1CC[C@@H](NC(=O)c2ccccc2F)[C@@H](CO)O1)c1ccc2c(c1)OCO2,0.8,.,.,.
CCOc1ccc(C(=O)N2CCCC2C(=O)O)cc1 (centres undefined),.,0.0,0.3,+
COc1ccc(C(C#N)=Cc2ccccc2OC)cc1,-0.6,.,8.5,?
CCC(=O)N1CCN(c2ccc(Cl)cc2NC(=O)c2ccc([N+](=O)[O-])o2)CC1,-0.1,384.5,3.6,?
O=C1COc2ccc(S(=O)(=O)CCC(=O)N3CCN(c4ccccc4)CC3)cc2N1,1.5,336.1,0.2,i
C[C@@H]1CN([C@H](C)CO)C(=O)c2cc(NS(=O)(=O)c3ccc(F)cc3)ccc2O[C@@H](C)CCCCO[C@@H]1CN(C)Cc1ccccc1,0.1,.,.,.
O=C(c1ccccn1)N1CC(=O)N2[C@H](CO)[C@H](c3ccc(C#Cc4ccccc4)cc3)[C@@H]2C1,-1.8,.,.,.
O=C1N(Cc2cccc(Cl)c2)C[C@@H]2C[C@@H](c3c[nH]c4ccccc34)N3CCC[C@@]123,-0.5,163.7,-18.0,+
SMILES,Casp6 inh,T cell modulator,Vif imaging,Myeloid diff MLP
CCc1ccc(N2C(=O)/C(=C/c3cccs3)N(CC(=O)OC)C2=S)cc1,2.7,181.8,116.1*,i
O=C1Nc2ccccc2C12OCCS2 (centres undefined),.,0.0*,.,.
Cc1ccccc1-c1ccc([C@H]2[C@@H](CO)N3C(=O)CN(C(=O)Nc4ccc(F)cc4)C[C@@H]23)cc1,-0.3,.,.,.
O=C(OCc1ccccc1)C1CCCN1C(=O)c1ccccc1[N+](=O)[O-] (centres undefined),.,238.5,56.4*,i
C[C@H]1CN([C@@H](C)CO)C(=O)c2cc(-c3cccc(C#N)c3)cnc2O[C@@H]1CN(C)C(=O)C1CCCCC1,-2.1,.,.,.
Cc1ccc(S(=O)(=O)N(C)C[C@@H]2Oc3ncc(C#CC4(O)CCCC4)cc3C(=O)N([C@H](C)CO)C[C@@H]2C)cc1,-2.1,.,.,.
O=C(/C=C/c1ccco1)N1CCc2ccccc21,-5.2,223.3,-8.8,i
CSc1nnnn1-c1c(C)cccc1C,-5.2,341.6,50.8*,i
CO[C@H](CN(C)S(=O)(=O)c1ccc(Cl)cc1)[C@@H](C)CN(C(=O)Nc1ccccc1F)[C@H](C)CO,-2.9,.,.,.
CN1C(=O)c2cc(NC(=O)C3CCCC3)ccc2OC[C@@H]2O[C@@H](CC(=O)NCC3CC3)CC[C@@H]21,0.3,.,.,.
CCCOc1ccc(-c2c(C(=O)N/N=C/c3ccc(OC)cc3)nnn2-c2nonc2N)cc1,.,387.4,-3.5,i
Cc1noc(C)c1NC(=O)Nc1ccc2c(c1)CC(=O)N([C@H](C)CO)C[C@H](C)[C@H](CN(C)C(=O)Nc1ccc(F)cc1)O2,-1.6,.,.,.
CCCCN(C)CCNC(=O)c1cc2c(-c3ccccc3F)nn(C)c2s1,-8.8,114.2,-7.6,+
COc1ccc(NC(=S)NCCc2ccccc2)c(C)c1,36.4*,303.0,-4.5,i
CC1CCN(c2ccc(NC(=O)c3cccnc3)cc2)CC1,.,174.1,3.6,+
CCOC(=O)C1CCC(CN(Cc2ccccc2C)S(=O)(=O)c2ccc([N+](=O)[O-])cc2)CC1 (centres undefined),.,590.8,-9.4,+
O=C(c1ccc2c(c1)OCO2)N(CC1CCCO1)C1(C(=O)NC2CCCC2)CCCCC1 (centres undefined),.,189.5,69.5*,i
CC(=O)Nc1c(O)nc(SCC(=O)Nc2nnc(SCc3ccccc3)s2)[nH]c1=O,79.8*,229.9,0.2,i
CC(C)c1cn(CC[C@@H]2CC[C@@H](NC(=O)c3cccc(F)c3)[C@@H](CO)O2)nn1,11.1,.,.,.
Cc1nc2nc(C)c(CCC(=O)NC3CCCCC3)c(C)n2n1,10.2,200.0,0.0,i
CC(C)CC#Cc1ccc([C@@H]2[C@H](CO)N3C(=O)CN(C(=O)NC4CCCC4)C[C@@H]23)cc1,0.8,.,.,.
Cc1ccc(N(C(=O)c2csnn2)C(C(=O)NC2CCCC2)c2ccccn2)cc1 (centres undefined),-0.7,282.2,56.4*,i
Fc1ccc(-c2cc3nc(-c4ccccc4)cc(N4CCN(CCN5CCOCC5)CC4)n3n2)cc1,.,.,2.6,+
Cn1c(=O)c2c(nc(NCc3ccco3)n2C)n(C)c1=O,.,369.2,.,i
S=c1[nH]nc(-c2cc(-c3ccccc3)n[nH]2)n1/N=C/c1c(Cl)cccc1Cl,-0.6,215.3,-2.2,+
N#CC1=C(N)Oc2cc(N)ccc2C1c1cc(Br)cs1 (centres undefined),3.4,577.2,9.4,+
CCOC(=O)C1CCN(c2ccc([N+](=O)[O-])cc2)CC1,3.9,135.3,-0.5,i
C[C@H](CO)N1C[C@H](C)[C@@H](CN(C)C(=O)Nc2ccc(F)cc2)Oc2ccc(NS(C)(=O)=O)cc2C1=O,-1.1,278.9,5.0,+
O=C1C(Cl)=C(NCCCO)C(=O)c2ccccc21,.,179.8,.,i
Cc1cc(/C=C2\SC(=S)NC2=O)c(C)n1C1CC1,.,649.0,-4.4,i
